Reference: ChEMBL document CHEMBL1147007, “Optimization of 2-aminothiazole derivatives as CCR4 antagonists” (Bioorg Med Chem Lett, 2006)

Columns and labels:
[1] = target: T1, C-C chemokine receptor type 4 (Homo sapiens, UniProt P51679); assay: Displacement of [125I]TARC from CCR4 expressed in human CEM cell line; format: cell-based, CCRF-CEM
T1 sequence (P51679 whole entry): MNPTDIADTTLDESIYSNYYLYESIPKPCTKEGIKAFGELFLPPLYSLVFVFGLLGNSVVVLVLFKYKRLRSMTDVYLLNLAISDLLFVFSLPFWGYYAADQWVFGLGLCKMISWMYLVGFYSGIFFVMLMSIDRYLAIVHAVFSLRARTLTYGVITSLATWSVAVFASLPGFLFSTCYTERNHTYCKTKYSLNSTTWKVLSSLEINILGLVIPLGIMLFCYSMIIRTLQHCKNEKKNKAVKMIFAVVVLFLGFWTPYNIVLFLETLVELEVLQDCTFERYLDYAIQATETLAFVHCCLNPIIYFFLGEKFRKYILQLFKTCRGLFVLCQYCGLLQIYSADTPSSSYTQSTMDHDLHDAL
Summary of the method: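 CEM cells at 5 · 10^6/mL in RPMI-1640 with 0.5% BSA, incubated with compound (diluted in DMSO) and [125I]TARC diluted to 100 pM in buffer, 2 h at room temperature. Bound ligand collected by filtration through GF/B filters and counted by scintillation. Values are means of three experiments (standard deviation ±30%).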

[2] = Terminal half life in rat at 0.5 mg/kg, iv; format: ADME, organism-based; parameters: dose 0.5 mg/kg, route intravenous; conditions: in vivo
[3] = Clearance in rat at 0.5 mg/kg, iv; format: ADME, organism-based; parameters: dose 0.5 mg/kg, route intravenous; conditions: in vivo
[4] = Oral bioavailability in rat at 2 mg/kg, po; format: ADME, organism-based; conditions: in vivo
Summary of the method: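 Rats dosed by oral gavage at 2 mg/kg; oral bioavailability determined.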

[5] = target: T1, C-C chemokine receptor type 4; assay: Displacement of [125I]MDC from CCR4 expressed in human CEM cell line; format: cell-based, CCRF-CEM

IC50 [1]	SMILES	other results
> 25000 nM	NCc1csc(Nc2cccc3ccccc23)n1	
37 nM	Cn1ccc2c(Nc3nc(C(C)(C)C)cs3)cccc21	
900 nM	CC(C)(C)c1ccc(-c2csc(Nc3cccc4ccccc34)n2)cc1	
4500 nM	CC(C)(C)c1csc(Nc2ccccc2)n1	
440 nM	CC(C)c1ccccc1Nc1nc(C(C)(C)C)cs1	
12100 nM	Cc1cccc(Nc2cc(CN(Cc3ccccc3C(F)(F)F)CC3CCCCC3)no2)c1C	
170 nM	CC(C)c1csc(Nc2cccc3ccccc23)n1	
18 nM	c1ccc2c(Nc3nc(CN(CC4CCCCC4)CC4CCCCC4)cs3)cccc2c1	half-life [2]: 3.6 h; clearance [3]: 17.8 mL/min/kg; bioavailability [4]: 63%; IC50 [5]: 31 nM
340 nM	Cc1cccc(Nc2cccc(CN(Cc3ccccc3C(F)(F)F)CC3CCCCC3)n2)c1C	
5500 nM	c1ccc(-c2csc(Nc3cccc4ccccc34)n2)cc1	
1500 nM	CC(C)(C)c1csc(Nc2cccc3cnccc23)n1	
80 nM	CC(C)(C)c1csc(Nc2cccc3ccccc23)n1	
900 nM	Cc1ccccc1Nc1nc(C(C)(C)C)cs1	
1700 nM	Cc1csc(Nc2cccc3ccccc23)n1	half-life [2]: 0.4 h; clearance [3]: 70 mL/min/kg; bioavailability [4]: 2%; IC50 [5]: 3000 nM
800 nM	CCN(CC)Cc1csc(Nc2cccc3ccccc23)n1	

Second part, the compound before the results:

SMILES	IC50 [1]	other results
CC(C)c1csc(Cc2cccc3ccccc23)n1	> 25000 nM	
CC(C)(C)c1csc(Nc2cccc3cccnc23)n1	> 25000 nM	
Cc1cccc(Nc2nc(C(C)(C)C)cs2)c1C	260 nM	
CC(C)(C)c1coc(Nc2cccc3ccccc23)n1	80 nM	
CCNCc1csc(Nc2cccc3ccccc23)n1	1000 nM	
CC(C)CN(Cc1csc(Nc2cccc3ccccc23)n1)CC(C)C	45 nM	
CC(C)(C)c1csc(Nc2cccc3[nH]ccc23)n1	490 nM	
Cc1csc(N(C)c2cccc3ccccc23)n1	> 25000 nM	
CC(C)(C)c1csc(Nc2cccc3ncccc23)n1	300 nM	
Cc1cccc(Nc2cc(CN(Cc3ccccc3C(F)(F)F)CC3CCCCC3)n[nH]2)c1C	> 25000 nM	
CC(C)(C)c1csc(Nc2cccc3c2CCCC3)n1	210 nM	
CCn1ccc2c(Nc3nc(C(C)(C)C)cs3)cccc21	210 nM	
CC(C)(C)c1ccnc(Nc2cccc3ccccc23)n1	> 25000 nM	
FC(F)(F)c1ccccc1CN(Cc1csc(Nc2cccc3ccccc23)n1)CC1CCCCC1	14 nM	
Cc1cccc(Nc2cc(CN(Cc3ccccc3C(F)(F)F)CC3CCCCC3)nn2C)c1C	370 nM	
CC(C)(C)Cc1csc(Nc2cccc3ccccc23)n1	220 nM	
Cc1cccc(Nc2nc(C(C)(C)C)cs2)c1	2000 nM	
